These results are taken from ChEMBL document CHEMBL1122553, “Tetrahydropyrrolo[1,2-a]quinoxalines and tetrahydropyrrolo[1,2-a]pyrido[3,2-a]pyrazines: vascular smooth muscle relaxants and antihypertensive agents” (1984).

For one experiment, the species on record is Oryctolagus cuniculus. The experiment in a line: The vascular smooth muscle relaxant activity was expressed as percent relaxation of the developed isometric tension in potassium depolarized rabbit aortic smooth muscle. In kind it is functional, Aorta. The essentials: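 Transverse thoracic aorta strips from female New Zealand albino rabbits in Krebs solution (95% O2/5% CO2, 37 °C), held at 4 g isometric tension and equilibrated 90 min. Strips were primed with high-K+ (100 mM) solution plus 2.5 mM CaCl2, rinsed, then recontracted. After 20 min of sustained contraction, drug was added at 10⁻⁵ M final. Tension 20 min later was compared with pre-drug tension and given as % relaxation.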

The next experiment deals with Rattus norvegicus. As to the kind of experiment: Antihypertensive activity expressed as maximal change in systolic blood pressure (SBP) from pretreatment levels at either 1.5 or 4 hr after dosing. In kind it is functional, Artery. The essentials:
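Male spontaneously hypertensive rats (Okamoto-Aoki, ~300-400 g), fasted at least 16 h, given a single oral 50 mg/kg dose by stomach tube; groups of four, with vehicle-only controls. Systolic pressure taken indirectly by tail plethysmography after 10 min warming at 38 °C, before dosing and at 1.5 and 4 h after. Reported as X ± SE.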

Each structure is given as a SMILES string.

Consider `COc1cccc(OC)c1CN1CC2CCCN2c2ncccc21` (centres undefined), for which, in the experiment listed under Oryctolagus cuniculus, the Vascular relaxation turned out to be 54%. In addition, the “Max SBP” value with Rattus norvegicus was -6 mmHg.

`COc1cccc(OC)c1CN1C(=O)C2CCCN2c2ncccc21` (centres undefined): in the experiment listed under Oryctolagus cuniculus, the Vascular relaxation stood at 5%. Besides, the “Max SBP” value in the experiment on Rattus norvegicus is listed as -18 mmHg.

The compound `COc1cccc(OC)c1C(=O)N1CC2CCCN2c2ccccc21` (centres undefined) displayed a Vascular relaxation in the experiment listed under Oryctolagus cuniculus of 6%. For the same compound, the “Max SBP” value in the experiment on Rattus norvegicus was -13 mmHg.

`O=C1C2CCCN2c2ncccc2N1Cc1ccccc1` (centres undefined) registered a Vascular relaxation in the experiment listed under Oryctolagus cuniculus of 0%. The “Max SBP” value in the experiment on Rattus norvegicus was -39 mmHg.

In the experiment filed under Oryctolagus cuniculus, `CN(C)CCN1C(=O)C2CCCN2c2ncccc21` (centres undefined) showed a Vascular relaxation of 0%. For the same compound, the “Max SBP” value in the experiment on Rattus norvegicus is reported as -22 mmHg.

In the case of `c1ccc2c(c1)NCC1CCCN21` (centres undefined), the Vascular relaxation in the experiment listed under Oryctolagus cuniculus was found to be 0%. Besides, the “Max SBP” value in the experiment on Rattus norvegicus is on record as -17 mmHg.

On to `O=C1C2CCCN2c2ccccc2N1Cc1ccncc1` (centres undefined), for which, in the experiment on Rattus norvegicus, the “Max SBP” value is -2 mmHg.

On to `O=C1C2CCCN2c2ccccc2N1Cc1ccccc1` (centres undefined), for which the “Max SBP” value in the experiment on Rattus norvegicus is recorded as -4 mmHg.

Turning to `O=C1Nc2ccccc2N2CCCC12` (centres undefined), in the experiment listed under Oryctolagus cuniculus, the Vascular relaxation was 0%. For the same compound, in the experiment with Rattus norvegicus, the “Max SBP” value is given as -26 mmHg.

Take `O=C1C2CCCN2c2ncccc2N1Cc1ccncc1` (centres undefined): the Vascular relaxation in the experiment filed under Oryctolagus cuniculus was found to be 0%. In addition, the “Max SBP” value with Rattus norvegicus was -38 mmHg.

`COc1cccc(OC)c1CN1C(=O)C2CCCN2c2ccccc21` (centres undefined): the Vascular relaxation in the experiment listed under Oryctolagus cuniculus turned out to be 30%. In the experiment with Rattus norvegicus, the “Max SBP” value is on record as -19 mmHg.

For `COC(=O)C1=C(C)NC(C)=C(C(=O)OC)C1c1ccccc1[N+](=O)[O-]` [NIFEDIPINE], the Vascular relaxation in the experiment listed under Oryctolagus cuniculus came to 75%. For the same compound, the “Max SBP” value in the experiment on Rattus norvegicus is recorded as -68 mmHg.

In turn, `COc1cccc(OC)c1CN1CC2CCCN2c2ccccc21` (centres undefined) showed a Vascular relaxation in the experiment listed under Oryctolagus cuniculus of 13%. In the experiment with Rattus norvegicus, the “Max SBP” value was -5 mmHg.
